The subject of one data set is HEK293. Description: Cytotoxicity against human HEK293 assessed as reduction in cell viability at 50 uM measured for 24 hrs by Alamar Blue assay. The following applies: hek293, 24 h. It counts as cell-based. Put shortly: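 HEK293 cells in DMEM with 10% FCS and 5 mM glutamine at 37°C, 5% CO2, seeded at 1.5×10^3 cells/well. Compounds added at 50 μM. AlamarBlue added after 24 h and incubated a further 21 h. Resorufin fluorescence read at Ex 530/Em 590 nm. Triplicates; daunorubicin positive control.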
For orientation: The colour change of resazurin is a common sign of viable cells or microbes.

The subject of data set [1] is Schistosoma mansoni. Put plainly: Antischistosomal activity against Schistosoma mansoni schistosomula at 10 uM incubated for 48 hrs by Alamar Blue assay. It counts as functional. The gist of the method:
(§1)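 S. mansoni newly transformed schistosomula from mechanically transformed cercariae, 100 NTS/well in Medium 199 with 10% FCS, penicillin, streptomycin and rifampicin. Pre-cultured 3 h at 37°C, 5% CO2. Compounds from 20 mM DMSO stocks, final 10 or 20 μM. Alamar Blue added after 48 h exposure, then 24 h more. Resorufin read at Ex 530/Em 590 nm. Live and ethanol-killed larvae as controls; triplicate wells, two biological replicates.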

For data set [2], the target named is T1, HDAC6 (protein deacetylase HDAC6) (Homo sapiens, UniProt Q9UBN7).
T1 sequence (Q9UBN7 whole entry): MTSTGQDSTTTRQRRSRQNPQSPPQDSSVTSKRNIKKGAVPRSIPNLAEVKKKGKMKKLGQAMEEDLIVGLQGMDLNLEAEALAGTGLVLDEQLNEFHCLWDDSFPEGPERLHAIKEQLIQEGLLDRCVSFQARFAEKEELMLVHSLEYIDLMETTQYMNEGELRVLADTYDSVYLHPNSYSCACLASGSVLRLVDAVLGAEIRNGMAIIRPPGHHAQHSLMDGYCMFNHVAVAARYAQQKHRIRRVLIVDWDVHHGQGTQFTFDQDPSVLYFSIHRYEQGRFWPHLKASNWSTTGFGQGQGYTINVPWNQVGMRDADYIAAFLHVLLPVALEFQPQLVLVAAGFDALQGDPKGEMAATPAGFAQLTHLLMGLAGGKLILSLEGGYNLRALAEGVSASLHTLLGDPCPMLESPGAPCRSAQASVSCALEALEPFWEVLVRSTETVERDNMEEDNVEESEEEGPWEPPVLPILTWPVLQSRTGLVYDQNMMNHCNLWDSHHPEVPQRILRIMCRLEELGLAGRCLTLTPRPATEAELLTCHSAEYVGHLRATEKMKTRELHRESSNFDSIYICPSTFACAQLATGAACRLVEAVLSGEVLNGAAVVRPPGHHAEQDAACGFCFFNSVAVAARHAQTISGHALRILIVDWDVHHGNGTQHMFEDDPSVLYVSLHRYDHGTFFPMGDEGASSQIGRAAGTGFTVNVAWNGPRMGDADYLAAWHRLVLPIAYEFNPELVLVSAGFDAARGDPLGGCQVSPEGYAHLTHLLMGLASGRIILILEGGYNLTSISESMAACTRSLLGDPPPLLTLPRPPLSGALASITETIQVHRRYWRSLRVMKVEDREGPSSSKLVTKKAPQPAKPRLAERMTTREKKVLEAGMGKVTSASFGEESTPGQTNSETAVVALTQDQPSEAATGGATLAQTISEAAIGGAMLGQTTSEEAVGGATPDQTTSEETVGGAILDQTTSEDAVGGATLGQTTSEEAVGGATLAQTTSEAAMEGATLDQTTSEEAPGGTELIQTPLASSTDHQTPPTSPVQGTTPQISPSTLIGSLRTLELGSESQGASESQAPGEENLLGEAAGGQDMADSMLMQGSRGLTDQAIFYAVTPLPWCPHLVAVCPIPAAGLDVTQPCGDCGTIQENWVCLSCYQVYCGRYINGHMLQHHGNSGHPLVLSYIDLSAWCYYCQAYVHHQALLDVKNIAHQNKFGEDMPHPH
Put plainly: Inhibition of recombinant human HDAC6 at 100 uM using ZMAL as substrate incubated for 90 mins by fluorescence based micro plate assay relative to control. The conditions noted are these: recombinant human HDAC6, probe ZMAL. The gist of the method: (§2)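 Recombinant human HDAC1 or HDAC6 incubated 90 min at 37°C with ZMAL (Z-(Ac)Lys-AMC, 10.5 μM) and inhibitor. Developed with buffer containing trypsin (1 mg/mL) and TSA (2.75 μM), 20 min at 37°C. Fluorescence read at Ex 390/Em 460 nm.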

Data set [3] relates to Schistosoma mansoni. Description: Antischistosomal activity against Schistosoma mansoni schistosomula at 20 uM incubated for 48 hrs by Alamar Blue assay. It counts as functional. The gist of the method:
as §1

The target of data set [4] is T2, HDAC1 (histone deacetylase 1) (Homo sapiens, UniProt Q13547). Description: Inhibition of recombinant human HDAC1 at 10 uM using ZMAL as substrate incubated for 90 mins by fluorescence based micro plate assay relative to control. The conditions noted are these: recombinant human HDAC1, probe ZMAL. Put shortly:
as §2

Data set [5] concerns the target T3, Histone deacetylase 8 (Schistosoma mansoni, UniProt A5H660).
T3 sequence (A5H660 whole entry): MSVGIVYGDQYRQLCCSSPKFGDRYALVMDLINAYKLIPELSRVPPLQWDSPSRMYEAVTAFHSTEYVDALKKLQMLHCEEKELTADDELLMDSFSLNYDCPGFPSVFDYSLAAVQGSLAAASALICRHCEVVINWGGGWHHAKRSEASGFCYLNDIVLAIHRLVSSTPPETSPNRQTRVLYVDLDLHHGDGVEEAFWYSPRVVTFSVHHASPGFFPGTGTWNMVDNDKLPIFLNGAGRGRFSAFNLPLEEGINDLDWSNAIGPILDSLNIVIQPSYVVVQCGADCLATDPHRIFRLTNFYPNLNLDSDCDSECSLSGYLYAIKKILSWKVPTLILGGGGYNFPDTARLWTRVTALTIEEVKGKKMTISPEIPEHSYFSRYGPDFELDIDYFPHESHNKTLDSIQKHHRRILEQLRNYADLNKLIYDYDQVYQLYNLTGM
Put plainly: Inhibition of Schistosoma mansoni HDAC8 using Fluor de Lys as substrate incubated for 90 mins by fluorescence method. The gist of the method: (§3)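 Recombinant smHDAC8 or hHDAC8 (Romier lab) run to Fluor de Lys HDAC8 kit protocol. Substrate H2N-Arg-His-Lys(Ac)-Lys(Ac)-AMC at 50 μM with increasing inhibitor concentrations, 90 min at 37°C. Stop solution holding inhibitor plus trypsin, then 20 min at 37°C to release AMC. Fluorescence read at Ex 355/Em 460 nm.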

Data set [6] has as its target T4, Protein deacetylase HDAC6 (Homo sapiens, UniProt Q9UBN7).
T4 sequence (Q9UBN7 whole entry): T1 sequence (Q9UBN7 whole entry)
Description: Inhibition of recombinant human HDAC6 using ZMAL as substrate incubated for 90 mins by fluorescence based micro plate assay.

The target in data set [7] is T2, HDAC1 (histone deacetylase 1). Description: (§4) Inhibition of recombinant human HDAC1 at 1 uM using ZMAL as substrate incubated for 90 mins by fluorescence based micro plate assay relative to control. The following applies: recombinant human HDAC1, probe ZMAL. Put shortly: as §2
Data set [8] has as its target T5, Histone deacetylase 8 (Homo sapiens, UniProt Q9BY41).
T5 sequence (Q9BY41 whole entry): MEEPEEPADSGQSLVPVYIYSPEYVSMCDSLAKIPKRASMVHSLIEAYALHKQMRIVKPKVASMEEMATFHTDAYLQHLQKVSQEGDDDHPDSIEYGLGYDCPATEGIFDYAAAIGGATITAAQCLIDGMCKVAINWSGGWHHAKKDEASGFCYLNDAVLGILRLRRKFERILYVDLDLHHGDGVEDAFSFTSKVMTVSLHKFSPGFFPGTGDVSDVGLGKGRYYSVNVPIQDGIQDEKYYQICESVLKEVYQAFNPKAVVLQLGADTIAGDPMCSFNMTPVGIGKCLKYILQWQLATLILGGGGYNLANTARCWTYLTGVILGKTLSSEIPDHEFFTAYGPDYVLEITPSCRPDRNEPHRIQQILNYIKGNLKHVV
Description: Inhibition of human recombinant HDAC8 using H2N-Arg-His-Lys(Ac)-Lys(Ac)-AMC as substrate after 90 mins by fluorescence based micro plate assay.

Data set [9] has as its target T1, HDAC6 (protein deacetylase HDAC6). Put plainly: Inhibition of recombinant human HDAC6 at 10 uM using ZMAL as substrate incubated for 90 mins by fluorescence based micro plate assay relative to control. The conditions noted are these: recombinant human HDAC6, probe ZMAL. The gist of the method:
as §2

For data set [10] the target is unchanged. Put plainly: Inhibition of recombinant human HDAC6 at 1 uM using ZMAL as substrate incubated for 90 mins by fluorescence based micro plate assay relative to control. The following applies: recombinant human HDAC6, probe ZMAL. The gist of the method:
as §2

Data set [11] addresses T6, Histone deacetylase 1 (Homo sapiens, UniProt Q13547). The description is as §4. The following applies: 1.5 h, 1 µM. Put shortly: as §2
Data set [12] in a line: Solubility of the compound. It counts as physicochemical.
Data set [13] deals with Schistosoma mansoni. Put plainly: Antischistosomal activity against Schistosoma mansoni schistosomula incubated for 72 hrs by Alamar Blue assay. It counts as functional, organism-based. Put shortly:
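Same schistosomula Alamar Blue assay (100 NTS/well, supplemented Medium 199, 37°C, 5% CO2) run over a range of concentrations. Alamar Blue added after 48 h drug exposure, fluorescence (Ex 530/Em 590 nm) read 24 h later, 72 h in culture in total. EC50 taken from the concentration-response.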

In data set [14] the target is T6, Histone deacetylase 1. Put plainly: Inhibition of recombinant human HDAC1 using ZMAL as substrate incubated for 90 mins by fluorescence based micro plate assay.
For data set [15], the target named is T7, Histone deacetylase 8 (Schistosoma mansoni) (UniProt A5H660).
T7 sequence (whole entry): T3 sequence (A5H660 whole entry)
Description: Inhibition of Schistosoma mansoni HDAC8 at 0.5 uM using Fluor de Lys as substrate incubated for 90 mins by fluorescence method relative to control. The gist of the method: as §3

Structures are written as SMILES.

The inhibition is the relative decrease from the control value, in per cent. The IC50 is the midpoint of a concentration-inhibition curve. What is called EC50 is the concentration that produces a half-maximal response. Low values mean a more potent agent, high ones a less potent agent.

T2 sequence (Q13547 whole entry): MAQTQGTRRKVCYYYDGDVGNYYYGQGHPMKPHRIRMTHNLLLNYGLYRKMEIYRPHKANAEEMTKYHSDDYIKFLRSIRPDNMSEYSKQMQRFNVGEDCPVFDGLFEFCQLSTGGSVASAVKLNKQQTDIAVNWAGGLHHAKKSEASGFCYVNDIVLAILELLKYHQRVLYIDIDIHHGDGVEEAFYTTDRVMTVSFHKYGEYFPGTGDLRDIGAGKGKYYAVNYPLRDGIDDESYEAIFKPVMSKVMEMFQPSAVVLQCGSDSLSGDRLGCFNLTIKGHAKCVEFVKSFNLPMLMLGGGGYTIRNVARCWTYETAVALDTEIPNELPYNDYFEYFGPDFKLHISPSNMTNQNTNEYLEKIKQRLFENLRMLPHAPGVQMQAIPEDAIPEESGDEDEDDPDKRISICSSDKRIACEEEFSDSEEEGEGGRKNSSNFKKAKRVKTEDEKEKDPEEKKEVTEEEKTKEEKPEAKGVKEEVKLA
T6 sequence (Q13547 whole entry): as above

Regarding `COc1ccc(Cn2ccc3ccc(C(=O)NO)cc32)cc1`, the figures for the Activity with HEK293, in the data set on Schistosoma mansoni [1] and in the data set with Schistosoma mansoni [3] were 96.8%, 71% and 62.3%, respectively. The inhibition at 1.5 h, 100 µM in [2] turned out to be 41%.

Consider `O=C(NO)c1ccc(Cl)c(NC(=O)c2ccc(-c3ccccc3)cc2Cl)c1`, for which the inhibition at 1.5 h, 10 µM in data set [4] came out at 18%. The Activity worked out at 77% with HEK293, 60.6% in the data set with Schistosoma mansoni [1] and 43.5% in the data set on Schistosoma mansoni [3]. Also, the IC50 at Histone deacetylase 8 [5] came to 110 nM; in data set [6] it was 2400 nM; at Histone deacetylase 8 [8] it was 780 nM. The inhibition at 1.5 h, 1 µM in data set [7] was determined as 7%.

Consider `COc1ccc(C(=O)NO)cc1NC(=O)c1ccc(-c2ccccc2)cc1Cl`, for which the inhibition at 1.5 h, 10 µM in [4] was determined as 16%; in data set [9], 46%. Further, the figures for the Activity with HEK293, with Schistosoma mansoni [1] and with Schistosoma mansoni [3] were 94.6%, 64% and 65.6%, respectively. Moreover, in data set [10], the inhibition at 1.5 h, 1 µM was 15%. The concentration for half-maximal inhibition (IC50) at Histone deacetylase 8 [5] was found to be 100 nM; on Histone deacetylase 8 [8], 1100 nM. The “inhibition (INH)” value on Histone deacetylase 1 [11] is on record as “Not Active”.

For `COc1ccc(C(=O)NO)cc1NC(=O)c1cccc2c1oc1ccccc12`, in data set [12], the solubility result is on record as “Insoluble”. Besides, the EC50 with Schistosoma mansoni [13] was determined as 3500 nM. The IC50 on Histone deacetylase 1 [14] amounted to 18500 nM; against Histone deacetylase 8 [5], 270 nM; in data set [6], 290 nM; on Histone deacetylase 8 [8] it was 320 nM. The Activity in the data set on HEK293 was found to be 73%; in the data set on Schistosoma mansoni [1], 2.2%.

For `COc1ccc(C(=O)NO)cc1C(=O)Nc1cccc(Cl)c1`, the Activity with HEK293 came out at 88.2%; with Schistosoma mansoni [1], 85.6%; in the data set on Schistosoma mansoni [3] it was 82.8%. The inhibition at 1.5 h, 1 µM in data set [10] turned out to be 25%; in data set [7], 0%. In addition, the IC50 on Histone deacetylase 8 [5] stood at 170 nM; on Histone deacetylase 8 [8] it was 280 nM.

Take `CCOc1ccc(C(=O)NO)cc1NC(=O)c1ccc(OC)cc1`: the Activity in the data set on HEK293 was 88.7%; in the data set with Schistosoma mansoni [1] it was 64.4%; in the data set on Schistosoma mansoni [3], 59.4%. This compound also came in with an inhibition in data set [15] of 51%.

Source of the values: ChEMBL document CHEMBL4842354, “Synthesis, structure-activity relationships, cocrystallization and cellular characterization of novel smHDAC8 inhibitors for the treatment of schistosomiasis” (Eur J Med Chem, 2021).
